Test results: ChEMBL document CHEMBL1817608, “Synthesis and anti-inflammatory effects of a series of novel 7-hydroxycoumarin derivatives” (Eur J Med Chem, 2011)

Legend:
[1] = test system: J774; test: Inhibition of LPS-stimulated iNOS protein expression in mouse J774 cells at 10 uM by Western blot analysis
[2] = test system: J774; test: Antiinflammatory activity in mouse J774 cells assessed as inhibition of LPS-induced NO production at 100 uM by Griess reaction; assay type: functional
Procedure, shortened: (§1)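 Confluent J774 macrophages, grown 72 h in 24-well plates, were stimulated with LPS in fresh medium containing compound. Nitrite was quantified against a sodium nitrite standard. Results were given as % inhibition versus LPS alone, mean ± S.E.M.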

[3] = test system: J774; test: Antiinflammatory activity in mouse J774 cells assessed as inhibition of LPS-induced NO production at 10 uM by Griess reaction; assay type: functional
Procedure, shortened: as §1

[4] = test system: J774; test: Inhibition of LPS-stimulated IL-6 production in mouse J774 cells at 10 uM by ELISA
[5] = test system: J774; test: Antiinflammatory activity in mouse J774 cells assessed as inhibition of LPS-induced COX-2 protein expression at 100 uM by Western blot
[6] = test system: J774; test: Cytotoxicity against mouse J774 cells at 100 uM by XTT assay; assay type: cell-based; settings: j774, 100 µM
Procedure, shortened: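 Confluent J774 monolayers were exposed to compound under the same conditions as the anti-inflammatory assays. Viability was read as mitochondrial dehydrogenase reduction of XTT to formazan.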

[7] = test system: J774; test: Inhibition of LPS-stimulated iNOS protein expression in mouse J774 cells at 100 uM by Western blot analysis
[8] = test system: J774; test: Inhibition of LPS-stimulated IL-6 production in mouse J774 cells at 100 uM by ELISA
[9] = test system: J774; test: Antiinflammatory activity in mouse J774 cells assessed as inhibition of LPS-induced COX-2 protein expression at 10 uM by Western blot
[10] = target: Transcription factor p65 (Mus musculus) (UniProt Q04207); test: Inhibition of NF-kB p65 nuclear translocation in LPS-stimulated mouse J774 cells at 100 uM by Western blot analysis; assay type: cell-based
Sequence of Transcription factor p65 (Mus musculus) (Q04207 whole entry): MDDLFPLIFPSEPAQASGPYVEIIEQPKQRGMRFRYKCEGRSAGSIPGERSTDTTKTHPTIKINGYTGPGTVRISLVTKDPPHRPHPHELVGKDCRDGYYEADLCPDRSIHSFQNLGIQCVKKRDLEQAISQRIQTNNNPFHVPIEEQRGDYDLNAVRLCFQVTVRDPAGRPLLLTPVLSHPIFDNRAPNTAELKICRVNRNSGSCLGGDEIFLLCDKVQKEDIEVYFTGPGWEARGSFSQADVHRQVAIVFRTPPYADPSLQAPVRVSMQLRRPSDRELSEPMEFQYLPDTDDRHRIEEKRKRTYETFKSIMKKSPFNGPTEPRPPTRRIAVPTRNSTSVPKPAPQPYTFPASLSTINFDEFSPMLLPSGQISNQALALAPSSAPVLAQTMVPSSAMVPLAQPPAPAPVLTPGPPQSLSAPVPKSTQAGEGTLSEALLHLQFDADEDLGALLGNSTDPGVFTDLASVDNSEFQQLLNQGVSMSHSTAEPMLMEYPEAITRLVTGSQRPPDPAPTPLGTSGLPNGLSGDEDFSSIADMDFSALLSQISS
Procedure, shortened: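 J774 murine macrophages were grown in DMEM glutamax-I with 10% heat-inactivated FBS and antibiotics for 72 h to confluence, then given compound with LPS in fresh medium. Nuclear extracts were made by hypotonic lysis followed by high-salt extraction of the nuclei. 20 µg protein was run on 10% SDS-PAGE and blotted onto nitrocellulose. Blots were probed with anti-p65 and an HRP secondary antibody, and chemiluminescence was quantified. Results are mean ± SEM.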

[11] = target: Transcription factor p65 (Mus musculus) (UniProt Q04207); test: Inhibition of NF-kB p65 nuclear translocation in LPS-stimulated mouse J774 cells by Western blot analysis; assay type: cell-based; settings: concentration not given here
Procedure, shortened: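 Nuclear extracts were prepared from LPS-treated J774 cells using hypotonic buffer A followed by high-salt buffer C (420 mM NaCl). Extract protein (20 µg) was run on 10% SDS-PAGE, blotted, and probed with anti-NF-κB p65 antibody, then detected by chemiluminescence.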

[12] = test system: J774; test: Inhibition of LPS-stimulated iNOS mRNA expression in mouse J774 cells by RT-PCR analysis; assay type: functional
Procedure, shortened: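 J774 cells were incubated for 3 h with LPS plus compound. Total RNA was extracted and reverse-transcribed, then run by real-time PCR for 40 cycles (95 °C 15 s / 60 °C 1 min), in duplicate. iNOS mRNA was quantified from a standard curve built with LPS-stimulated J774 RNA and normalised to GAPDH.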

Row | inhibition [11] | SMILES | inhibition at 10 µM [1] | inhibition at 100 µM [2] | inhibition at 10 µM [3] | inhibition at 10 µM [4] | inhibition at 100 µM [5] | Activity [6] | inhibition at 100 µM [7] | inhibition at 100 µM [8] | inhibition at 10 µM [9] | inhibition [10] | inhibition (INH) [12]
1 |  | Cc1cc(O)cc2oc(=O)cc(C)c12 | -19.7% | 71% | -8.6% | 14.5% | -17.5% | Non-toxic | 74.3% | 66.4% | -14.8% |  | 
2 |  | O=c1cc(-c2ccccc2)c2ccc(O)cc2o1 | 46.5% | 85% | 54.8% |  | -0.4% | Non-toxic | 93% | 95.7% | -47.1% |  | 
3 |  | S=C(S)N1CCCC1 [PYRROLIDINE DITHIOCARBAMATE] |  |  |  |  |  |  | 97% |  |  | 95% | 
4 |  | COc1c(O)ccc2c(C)c(F)c(=O)oc12 | 2.7% | 50.2% | 15.8% | 10.7% | -36.8% | Non-toxic | 86.2% | 14.8% | -15.4% |  | 
5 |  | Cc1cc(=O)oc2c(C)c(O)ccc12 | 20.1% | 65.7% | 17.3% | 17.5% | 7.8% | Non-toxic | 61.4% | 82.8% | 2.3% |  | 
6 | 65% | Cc1c(C)c2c(C)cc(O)cc2oc1=O | 49.6% | 92.4% | 51.8% |  | 11.1% | Non-toxic | 94.7% | 92.2% | -31.7% |  | 50%
7 |  | CCCc1cc(=O)oc2cc(O)cc(C)c12 | 7.8% | 62.5% | 38.5% | 12.2% | -45.6% | Non-toxic | 87.8% | 54.3% | -6.8% |  | 
8 |  | Cc1cc(=O)oc2cc(O)ccc12 [HYMECROMONE] | 22.1% | 42.9% | -14.2% | 4.6% | 22.7% | Non-toxic | 61.8% | 44.1% | 3.2% |  | 
9 |  | COc1c(O)ccc2c(-c3ccccc3)cc(=O)oc12 | 55.9% | 81.8% | 71.5% |  | -34.7% | Non-toxic | 84.6% | 46.9% | -59.1% |  | 
10 |  | Cc1c(F)c(=O)oc2cc(O)ccc12 | 46.5% | 62.8% | 7.4% | 21.2% | -25.1% | Non-toxic | 53% | 38.1% | -2.2% |  | 
11 |  | CCc1c(C)c2ccc(O)c(C)c2oc1=O | 18.9% | 87% | 46.5% | 26.1% | 21% | Non-toxic | 65.2% | 94.9% | -36.8% |  | 
12 |  | O=c1cc(-c2ccccc2F)c2ccc(O)cc2o1 | 48.8% | 87.5% | 50.4% | 0.3% | -16.6% | Non-toxic | 95.4% | 92.7% | -34.7% |  | 
13 | 65% | Cc1c(C)c2ccc(O)cc2oc1=O | 28.6% | 88.9% | 37.6% | 16.7% | 3.7% | Non-toxic | 85.5% | 85.7% | -57.7% |  | 50%
14 | 65% | CCc1c(C)c2ccc(O)cc2oc1=O | 7.5% | 92.3% | 43.3% | 27.9% | -73.2% | Non-toxic | 91% |  | -29.9% |  | 50%
15 |  | O=c1ccc2ccc(O)cc2o1 [UMBELLIFERONE] | 10% | 64.4% | 5.5% | 3.2% | -20.4% | Non-toxic | 47.2% | 34.1% | -17.2% |  | 
16 |  | Cc1cc(O)cc2oc(=O)ccc12 | 2.7% | 80% | 9.2% |  | -60.4% | Non-toxic | 86.2% | 4.2% | -44.1% |  | 
17 |  | CCCc1cc(=O)oc2c(OC)c(O)ccc12 | 13.4% | 83.7% | 57% | 11% | 8.6% | Non-toxic | 74.6% | 73.4% | -38.9% |  | 
18 |  | CCCc1cc(=O)oc2cc(O)ccc12 | 25.3% | 67.6% | 25.3% | 25.4% | 25% | Non-toxic | 89.7% | 88.9% | -11.1% |  | 
